Most compounds without a hit are left out; they make up all but 4% or so of the library.
KCNK3 block: human KCNK3 channel inhibitors, primary screen, CHO cells, FluxOR thallium flux, B-score. Potassium channel subfamily K member 3 (Homo sapiens), O14649. FluxOR fluorescence; active compounds read low. B-score at 10 µM. 340,000 tested, 0.84% active. AID 602410, 2012;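 active = B-score under library mean minus 4 SD, starting fluorescence ratio at most library mean plus 5 SD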;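 note: more negative B-score means stronger inhibition of thallium flux through KCNK3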
Target sequence (O14649 whole entry, looked up): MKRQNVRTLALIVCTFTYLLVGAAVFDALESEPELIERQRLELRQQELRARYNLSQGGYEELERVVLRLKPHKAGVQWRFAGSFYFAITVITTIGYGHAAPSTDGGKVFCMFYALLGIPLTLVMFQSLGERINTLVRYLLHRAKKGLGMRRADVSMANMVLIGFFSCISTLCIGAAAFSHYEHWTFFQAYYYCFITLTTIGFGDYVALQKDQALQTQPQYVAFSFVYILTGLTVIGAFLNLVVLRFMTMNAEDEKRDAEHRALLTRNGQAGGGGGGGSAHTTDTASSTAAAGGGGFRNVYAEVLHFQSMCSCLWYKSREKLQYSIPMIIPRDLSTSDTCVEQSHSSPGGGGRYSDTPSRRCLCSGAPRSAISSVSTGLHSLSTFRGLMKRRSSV
PHOSPHO1 inh: PubChem AID 1565; recombinant PHOSPHO1, absorbance phosphatase assay; 290,000 tested, 1.1% active; Phosphoethanolamine/phosphocholine phosphatase (Homo sapiens), Q8TCT1; inhibition, % at 13.3 µM; in the data active = inhibition above about 60%
Target sequence (Q8TCT1 whole entry, looked up): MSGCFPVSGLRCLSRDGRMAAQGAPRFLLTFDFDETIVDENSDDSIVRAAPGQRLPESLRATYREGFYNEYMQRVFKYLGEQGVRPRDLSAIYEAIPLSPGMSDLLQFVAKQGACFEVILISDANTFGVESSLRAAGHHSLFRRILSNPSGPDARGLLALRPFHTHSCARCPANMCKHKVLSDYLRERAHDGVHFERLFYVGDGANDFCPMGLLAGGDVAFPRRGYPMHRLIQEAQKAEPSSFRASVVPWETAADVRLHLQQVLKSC
KCNQ1 block: inhibitors of human KCNQ1 channel, primary screen, cell-based, thallium flux, high-throughput | CHO-K1 KCNQ1, FluxOR thallium flux fluorescence; active compounds read high | B-score at 10 µM | 310,000 tested, 1.3% active | AID 2642, 2010;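 active = compounds whose thallium flux B-score, printed positive for inhibition, exceeds three library SD while starting fluorescence stays within three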;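 note: channel opened by potassium depolarization with thallium stimulus after 20 min compound exposure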
hERG rescue: hERG rescue from dofetilide block, primary screen, cell-based, CHO-hERG, FluxOR thallium flux, dofetilide IC70; Voltage-gated inwardly rectifying potassium channel KCNH2 (Homo sapiens), Q12809; dofetilide IC70 present; activation (rescue from dofetilide block), less the hit threshold, % at 10 µM; 310,000 tested, 0.51% active; AID 1511, 2009;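 active = activation above the mean of controls blocked by dofetilide plus 5 SD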;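 note: thallium influx through hERG after potassium depolarization seen as dye fluorescence rise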
KCNK9 inh: KCNK9 potassium channel inhibitors, primary screen, HEK293 cells, thallium flux; B-score at 10 µM; FluxOR thallium flux fluorescence; active compounds read low; 310,000 tested, 1.2% active;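 active = ratio B-score over 3 SD below the library mean, with starting fluorescence within 5 SD of its mean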;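 note: negative B-score means less thallium flux so channel inhibition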
KCNQ1 act: potentiators or activators of KCNQ1 channel, primary screen, cell-based, thallium flux, high-throughput; CHO-K1 KCNQ1, thallium flux FluxOR fluorescence; active compounds read high; B-score at 10 µM; 310,000 tested, 0.35% active; AID 2648, 2010;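 active = fluorescence ratio B-score, a plate-corrected score, at least three library SD, with initial intensity B-score within 5 SD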
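Medium – assay buffer, equal DMSO in all wells · Material – CHO-K1 cell line with stable KCNQ1 potassium channel expression · Signal – kinetic FluxOR thallium fluorescence, 10-s 1-Hz baseline, 110-s post-stimulus read · Compound – single concentration per compound, DMSO matched to controls · Schedule – 37 °C overnight plating, 90-min dark dye load, 20-min compound pretreatment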
KCNQ1 block val: KCNQ1 potassium channel inhibitors, confirmation, cell-based, Tl flux, duplicate; shares compounds with KCNQ1 block; KCNQ1 cell line, FluxOR thallium flux fluorescence; inhibition, % at 10 µM; 1,600 tested, 93% active;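 active = primary screen active, with duplicate mean exceeding buffer control mean plus 3 SD of buffer wells, cut at about 28% in these data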;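 note: 0% = buffer control ratio and 100% = XE991 inhibitor control ratio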
CHO KCNQ1 ctr: thallium flux effects in parental CHO cells, counter-screen for KCNQ1 inhibitor project, cell-based, Tl flux; shares compounds with KCNQ1 block; parental CHO-K1, FluxOR thallium flux fluorescence ratio; active compounds read low; zero means no signal rise above baseline; fluorescence ratio (Tl flux) at 10 µM; 1,600 tested, 21% active; AID 588366, 2011;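 active = mean of duplicate thallium-flux fluorescence ratios in parental host cells more than 5 SD below the buffer control mean, cut at about 0.38 in these data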;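 note: ratio is peak minus minimum fluorescence divided by baseline fluorescence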
KCNQ1 APC inh: KCNQ1 channel inhibitors, confirmation, orthogonal assay, cell-based, automated electrophysiology; shares compounds with KCNQ1 block; KCNQ1-CHO cells, automated patch clamp current; calls only at 10 µM; 490 tested, 20% active; AID 624120, 2012;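 active = KCNQ1 current drop exceeding 3 SD of negative control wells, seen in both duplicate runs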;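 note: steady state current during a 2 s step from -80 to +40 mV; negative values mean current inhibition and positive values mean potentiation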
KCNQ2 spec: KCNQ2 channel inhibition, selectivity assay for KCNQ1 inhibitor project, cell-based; shares compounds with KCNQ1 block; AID 651746, 2012; KCNQ2 cells, FluxOR thallium flux fluorescence; 1,600 tested, 71% active; inhibition, % at 10 µM;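 active = mean percent inhibition of the KCNQ2 thallium signal more than 5 SD above the buffer-only control wells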;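 note: KCNQ2 expressed in CHO cells; 0% = buffer control wells and 100% = XE-991 inhibitor control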
KCNQ1 KCNE1 spec: KCNQ1/KCNE1 channel inhibition, selectivity assay for KCNQ1 inhibitor project, CHO-K1 cells, thallium flux, FluxOR. shares compounds with KCNQ1 block. FluxOR thallium flux fluorescence. inhibition, % at 10 µM. 1,600 tested, 77% active. AID 652147, 2013;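 active = mean percent inhibition of duplicate wells above the buffer-only control mean plus 3 SD of those controls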;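 note: 0% = buffer only wells and 100% = XE-991 inhibitor control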
KCNK9 inh conf: KCNK9 potassium channel inhibitors, confirmation, HEK293 cells, thallium flux, duplicate | FluxOR thallium flux fluorescence | shares compounds with KCNK9 inh | AID 492992, 2010 | inhibition, % at 10 µM | 4,900 tested, 43% active;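 active = thallium signal inhibited by more than 5 SD of the compound-free buffer control wells, on both duplicate plates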;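 note: 0% = assay buffer control wells without compound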
Kir21 sel: mouse Kir2.1 channel inhibition, confirmation, selectivity assay for KCNK9 modulator project, cell-based, HEK293, thallium flux. shares compounds with KCNK9 inh. Kir2.1 cells, FluxOR thallium flux fluorescence. inhibition, % at 10 µM. 4,900 tested, 4% active;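 active = thallium signal drop more than 5 SD beyond the mean of the no-compound control wells, seen in both duplicate plates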;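 note: signal is fluorescence rise after thallium addition divided by baseline fluorescence; plate controls were assay buffer only for no effect and full block by chlorpromazine control for full effect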
KCNK9 uninduced: thallium flux in non-induced HEK293 cells, confirmation, counter-screen for KCNK9 inhibitor project, cell-based, second counter screen, non-induced KCNK9-HEK293. shares compounds with KCNK9 inh. FluxOR thallium flux. inhibition, % at 10 µM. 4,900 tested, 40% active;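 active = thallium signal drop beyond 5 SD of the untreated control mean, on both duplicate plates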;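 note: plate controls were buffer only IC0 wells for no effect and SID17386958 at its maximal inhibitory level for full effect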
* = called active by the depositor; i = inactive; / = not tested or not shown; + = active, no number.

SMILES | KCNK3 block | PHOSPHO1 inh | KCNQ1 block | hERG rescue | KCNK9 inh | KCNQ1 act | KCNQ1 block val | CHO KCNQ1 ctr | KCNQ2 spec | KCNQ1 KCNE1 spec | KCNK9 inh conf | Kir21 sel | KCNK9 uninduced | others
CC(C)(C)c1ccc(-c2nc(NCc3cccnc3)c3ccccc3n2)cc1 | i | -9.8 | 15* | -2.4 | -9.27* | i | 152.5* | 0.47 | 100.0%* | 186.0%* | 26.0%* | i | 41.5%* | KCNQ1 APC inh=i
O=C(Nc1ccc(Oc2cccc3ccccc23)cc1)c1ccco1 | i | -11.5 | 11* | -12.3 | -13.6* | i | 160.5* | 0.287* | i | + | 53.5%* | i | 31.0%*
C=CCC1NS(=O)(=O)OC2CCCC12 (stereo unspecified) | i | 9.6 | i | -2.7 | i | i | / | / | / | / | / | / | /
COc1ccc(C2CC(C(F)(F)F)n3ncc(C(=O)Nc4cccc(O)c4)c3N2)cc1OC (stereo unspecified) | i | 22.4 | i | -2.6 | i | i | / | / | / | / | / | / | /
COc1ccc(-c2ocnc2C(=O)N2CCN(C(c3ccccc3)c3ccccc3)CC2)cc1 | i | 13.8 | 8* | -12.5 | -14.2* | i | 79.5* | 0.424 | 87.7%* | 94.5%* | 68.0%* | i | 36.5%*
CCn1c(=O)n(CC)c2cc(N3CCCC3)c(NC(=O)c3cc(Br)ccc3OC)cc21 | / | 1.8 | 9* | -26.7 | -17.6* | i | 161.5* | 0.327* | 122.7%* | + | 72.0%* | i | i
Cc1ccccc1OCC(O)CN1CCN(CCN2C(=O)c3cccc4cccc(c34)C2=O)CC1 (stereo unspecified) | i | -14.7 | i | -9.9 | i | i | / | / | / | / | i | i | i
C/C=C(\C)CN1CCC(n2nccc2NC(=O)c2ccc(OC)cc2)CC1 | i | 41.8 | i | -10.7 | i | i | / | / | / | / | / | / | /
Cc1cccc(C)c1OC1(c2ccccc2)OC(=O)c2ccccc21 (stereo unspecified) | i | 24.4 | 9* | -16.3 | -19.2* | i | 106.0* | 0.416 | 98.0%* | 138.0%* | 55.0%* | 32.5%* | 44.0%* | KCNQ1 APC inh=i
COc1ccccc1N1CCN(C(=O)CSc2nc3ccccc3nc2N2CCCCC2)CC1 | i | 38.6 | 6* | -18.4 | i | i | 70.0* | 0.521 | i | 99.0%* | i | i | i
CS(=O)(=O)N(CC(=O)N1CCN(c2ccccc2)CC1)c1ccc(Cl)c(C(F)(F)F)c1 | i | -3.2 | i | -6.8 | i | i | / | / | / | / | i | i | i
COCc1ccc(-c2c(-c3ccccc3OC)sc3cc4c(cc23)OCO4)cc1 | i | / | / | / | / | / | / | / | / | / | / | / | /
CCOc1ccc(OC(=O)NC(c2ccccc2)C(Cl)(Cl)Cl)cc1 (stereo unspecified) | i | 32.5 | 8* | -16.7 | i | i | 111.0* | 0.431 | 100.7%* | 168.5%* | i | i | i
CN1/C(=C\C(=O)Nc2cccc(Cl)c2)C(C)(C)c2ccccc21 | i | 11.3 | 9* | -13.7 | -8.22* | i | 120.0* | 0.388 | 125.3%* | 169.0%* | 45.0%* | i | 33.5%* | KCNQ1 APC inh=i
C=CCSc1nnc(C)c(/C=C/Nc2ccc(Cl)cc2)n1 | i | 33.9 | 8* | -11.7 | -10.6* | i | 73.0* | 0.335* | 105.7%* | 97.5%* | 30.5%* | i | 55.5%*
CCN1C(=O)/C(=C\c2ccncc2)SC1=Nc1ccc(C)c(C)c1 | i | -23.8 | i | -10.7 | i | i | / | / | / | / | i | i | i
CCn1c(SCc2cccc(C)c2)nnc1-c1ccccc1 | i | 42.0 | i | -13.9 | i | i | / | / | / | / | i | i | i
O=C(COc1ccccc1Cl)c1ccc2c(c1)CCCC2 | i | -90.2 | 6* | -6.8 | i | i | 94.0* | 0.435 | 92.3%* | 119.0%* | i | i | 37.0%* | KCNQ1 APC inh=i
CCCCNC(=O)[C@H]1C[C@H]1[C@@H](O)[C@H](CO)NC(=O)[C@H](Cc1ccccc1)NC(=O)OC(C)(C)C | i | -1.7 | i | -3.8 | i | i | / | / | / | / | i | i | i
O=C(CSc1nc2[nH]ncc2c(=O)[nH]1)NCCc1ccccc1 | i | -24.1 | i | -13.1 | i | i | / | / | / | / | / | / | /
O=C(CSc1cccc[n+]1[O-])NC1CCCCCCC1 | i | 24.1 | i | -3.5 | i | i | / | / | / | / | / | / | /
COc1ccc(CN2C(=O)[C@H]3Cc4c([nH]c5ccccc45)C(C)(C)N3C2=O)cc1 | i | / | i | -9.7 | i | i | / | / | / | / | i | i | i
CC(C)CCN1CCN(Cc2cccn2-c2ccc(Cl)cn2)CC1CCO (stereo unspecified) | i | 41.2 | i | -6.7 | i | i | / | / | / | / | / | / | /
CC(C)c1ccc(NC(=O)c2sccc2-n2cccc2)cc1 | i | 4.7 | 6* | -4.4 | -11.5* | i | 128.5* | 0.396 | 114.3%* | 178.5%* | 46.5%* | i | 43.5%* | KCNQ1 APC inh=+
